Experimental data published in ChEMBL document CHEMBL3352301, “Novel sulfonyl(thio)urea derivatives act efficiently both as insulin secretagogues and as insulinomimetic compounds” (Eur J Med Chem, 2014).
Activity calls are given as the source filed them. The calls are words filed in the database; no cut-off is given here.

Key:
Rattus norvegicus [1] = experiment: Antihyperglycemic activity in fasted hyperglycemic Wistar rat assessed as serum glucose level at 10 mg/kg, po measured 15 mins post dose by oral glucose tolerance test (reference value: 177.46 +/- 5.95 mg/dL); format: functional
Outline: (§1)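 Rats fasted at least 16 h (water free) were given glucose 4 g/kg by oral gavage; test compounds 10 mg/kg were gavaged in 0.3% Tween 80. Tail-vein blood was taken before dosing and at 15, 30, 60 and 180 min, then centrifuged. Serum glucose was measured by the glucose oxidase method. Six determinations per group, mean ± S.E.M.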

Rattus norvegicus [2] = experiment: Antihyperglycemic activity in fasted hyperglycemic Wistar rat assessed as serum glucose level at 10 mg/kg, po measured 30 mins post dose by oral glucose tolerance test (reference value: 190.15 +/- 1.77 mg/dL); format: functional; outline: as §1
Rattus norvegicus [3] = experiment: Antihyperglycemic activity in fasted hyperglycemic Wistar rat assessed as serum glucose level at 10 mg/kg, po measured 60 mins post dose by oral glucose tolerance test (reference value: 182.55 +/- 6.95 mg/dL); format: functional; outline: as §1
Rattus norvegicus [4] = experiment: Antihyperglycemic activity in fasted hyperglycemic Wistar rat assessed as serum glucose level at 10 mg/kg, po measured 180 mins post dose by oral glucose tolerance test (reference value: 141.15 +/- 4.47 mg/dL); format: functional; outline: as §1
Rattus norvegicus [5] = experiment: Insulin secretagogue activity in fasted hyperglycemic Wistar rat assessed as insulin level at 10 mg/kg, po measured 15 mins post dose by ELISA method (reference value: 2.84 +/- 0.002 ng/mL); format: functional
Rattus norvegicus [6] = experiment: Insulin secretagogue activity in fasted hyperglycemic Wistar rat assessed as insulin level at 10 mg/kg, po measured 30 mins post dose by ELISA method (reference value: 0.75 +/- 0.007 ng/mL); format: functional
Rattus norvegicus [7] = experiment: Insulin secretagogue activity in fasted hyperglycemic Wistar rat assessed as insulin level at 10 mg/kg, po measured 60 mins post dose by ELISA method (reference value: 0.59 +/- 0.004 ng/mL); format: functional
Rattus norvegicus [8] = experiment: Insulin secretagogue activity in fasted hyperglycemic Wistar rat assessed as insulinogenic index ratio at 10 mg/kg, po by ELISA method (reference value: 0.66 ng/mg); format: functional
Outline: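 Serum insulin (ELISA) and glucose (glucose oxidase) were sampled from 0 to 60 min after oral glucose 4 g/kg plus compound 10 mg/kg gavage in fasted rats. Incremental areas under the curves were computed. Insulinogenic index = AUC insulin / AUC glucose over 0–60 min.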

Rattus norvegicus [9] = experiment: Effect on glycogen content in skeletal muscle of fasted hyperglycemic Wistar rat assessed per gram of tissue at 10 mg/kg, po measured 3 hrs post dose (reference value: 8.6 +/- 1 mg/g of tissue); format: functional
Rattus norvegicus [10] = experiment: Effect on glycogen content in liver of fasted hyperglycemic Wistar rat assessed per gram of tissue at 10 mg/kg, po measured 3 hrs post dose (reference value: 14.6 +/- 1.27 mg/g of tissue); format: functional
Rattus norvegicus [11] = experiment: Toxicity in fasted hyperglycemic Wistar rat assessed as LDH level at 10 mg/kg, po by spectrophotometry based LDH release assay (reference value: 75.63 +/- 7.08 IU/L); format: organism-based; set-up: dose 10 mg/kg, route oral; conditions: in vivo
[12] = Effect on glucose uptake in Wistar rat soleus muscle assessed per mg of protein at 1 uM by liquid scintillation counting based [14C]-2-deoxy-D-glucose uptake assay (reference value: 0.16 +/- 0.03 nmol glucose/mg protein); format: functional
[13] = Effect on glucose uptake in Wistar rat soleus muscle assessed per mg of protein at 10 uM by liquid scintillation counting based [14C]-2-deoxy-D-glucose uptake assay (reference value: 0.16 +/- 0.03 nmol glucose/mg protein); format: functional
Soleus muscle [14] = experiment: Stimulation of glucose uptake in Wistar rat soleus muscle assessed as glucose level per mg of protein at 100 uM by liquid scintillation counting based [14C]-2-deoxy-D-glucose uptake assay (reference value: 0.16 +/- 0.03 nmol glucose/mg protein); format: functional
Soleus muscle [15] = experiment: Stimulation of glucose uptake in Wistar rat soleus muscle at 10 uM in presence of 100 nM PI-3K inhibitor wortmannin by liquid scintillation counting based [14C]-2-deoxy-D-glucose uptake assay; format: functional, tissue-based
Outline: (§2)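 Rat soleus in Krebs-Ringer bicarbonate (37 °C, O2/CO2 95:5, pH 7.4). Inhibitor or modulator (wortmannin 100 nM, H89, PMA 100 nM or cycloheximide) was present through a 30 min preincubation and a 60 min incubation, with or without compound. 14C-2-deoxy-D-glucose was added during incubation only. Uptake by scintillation counting normalised to Lowry protein; n=4 of 3 independent experiments.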

Soleus muscle [16] = experiment: Stimulation of glucose uptake in Wistar rat soleus muscle at 10 uM in presence of 10 uM PKA inhibitor H89 by liquid scintillation counting based [14C]-2-deoxy-D-glucose uptake assay; format: functional, tissue-based; outline: as §2
Soleus muscle [17] = experiment: Stimulation of glucose uptake in Wistar rat soleus muscle at 10 uM in presence of 100 nM PMA by liquid scintillation counting based [14C]-2-deoxy-D-glucose uptake assay; format: functional, tissue-based; outline: as §2
Soleus muscle [18] = experiment: Stimulation of glucose uptake in Wistar rat soleus muscle at 10 uM in presence of 350 uM cycloheximide by liquid scintillation counting based [14C]-2-deoxy-D-glucose uptake assay; format: functional, tissue-based; outline: as §2
Soleus muscle [19] = experiment: Stimulation of protein synthesis in Wistar rat soleus muscle at 10 uM by liquid scintillation counting based 1-[U-14C]leucine incorporation assay; format: functional, tissue-based
Outline: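 Soleus muscles from fasted rats were preincubated 30 min in Krebs-Ringer bicarbonate (O2/CO2 95:5, pH 7.4), then incubated 60 min with compound and L-[U-14C]leucine. The reaction was stopped with cold TCA (7% final). Incorporation was expressed as cpm/mg protein (Lowry); n=4 of 3 independent experiments.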

Soleus muscle [20] = experiment: Increase in GLUT4 expression in Wistar rat soleus muscle at 20 uM after 60 mins by polyacrylamide gel electrophoresis and immunoblotting analysis; format: functional, tissue-based
Soleus muscle [21] = experiment: Increase in GLUT4 expression in Wistar rat soleus muscle at 20 uM after 60 mins in presence of 350 uM cycloheximide by polyacrylamide gel electrophoresis and immunoblotting analysis; format: functional, tissue-based
Soleus muscle [22] = experiment: Increase in GLUT4 expression in Wistar rat soleus muscle membranes at 10 uM after 60 mins by immunofluorescence analysis; format: functional, cell membranes
Outline: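 Soleus was taken after 60 min in vitro incubation, or 180 min after oral gavage at 10 mg/kg. Tissue was fixed in 4% paraformaldehyde, paraffin-embedded and cut at 5 µm, with citrate antigen retrieval. Sections were stained with mouse anti-GLUT4 (1:500, overnight) then Cy3 anti-mouse, with DAPI counterstain. GLUT4 distribution was assessed qualitatively.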

Rattus norvegicus [23] = experiment: Increase in GLUT4 expression in soleus muscle membranes of Wistar rat at 10 mg/kg, po after 180 mins by immunofluorescence analysis; conditions: Membrane
[24] = molecular target: ATP-binding cassette sub-family C member 8 (Homo sapiens, UniProt Q09428); experiment: Binding affinity to SUR1 (unknown origin)
Chain of ATP-binding cassette sub-family C member 8 (Q09428 whole entry): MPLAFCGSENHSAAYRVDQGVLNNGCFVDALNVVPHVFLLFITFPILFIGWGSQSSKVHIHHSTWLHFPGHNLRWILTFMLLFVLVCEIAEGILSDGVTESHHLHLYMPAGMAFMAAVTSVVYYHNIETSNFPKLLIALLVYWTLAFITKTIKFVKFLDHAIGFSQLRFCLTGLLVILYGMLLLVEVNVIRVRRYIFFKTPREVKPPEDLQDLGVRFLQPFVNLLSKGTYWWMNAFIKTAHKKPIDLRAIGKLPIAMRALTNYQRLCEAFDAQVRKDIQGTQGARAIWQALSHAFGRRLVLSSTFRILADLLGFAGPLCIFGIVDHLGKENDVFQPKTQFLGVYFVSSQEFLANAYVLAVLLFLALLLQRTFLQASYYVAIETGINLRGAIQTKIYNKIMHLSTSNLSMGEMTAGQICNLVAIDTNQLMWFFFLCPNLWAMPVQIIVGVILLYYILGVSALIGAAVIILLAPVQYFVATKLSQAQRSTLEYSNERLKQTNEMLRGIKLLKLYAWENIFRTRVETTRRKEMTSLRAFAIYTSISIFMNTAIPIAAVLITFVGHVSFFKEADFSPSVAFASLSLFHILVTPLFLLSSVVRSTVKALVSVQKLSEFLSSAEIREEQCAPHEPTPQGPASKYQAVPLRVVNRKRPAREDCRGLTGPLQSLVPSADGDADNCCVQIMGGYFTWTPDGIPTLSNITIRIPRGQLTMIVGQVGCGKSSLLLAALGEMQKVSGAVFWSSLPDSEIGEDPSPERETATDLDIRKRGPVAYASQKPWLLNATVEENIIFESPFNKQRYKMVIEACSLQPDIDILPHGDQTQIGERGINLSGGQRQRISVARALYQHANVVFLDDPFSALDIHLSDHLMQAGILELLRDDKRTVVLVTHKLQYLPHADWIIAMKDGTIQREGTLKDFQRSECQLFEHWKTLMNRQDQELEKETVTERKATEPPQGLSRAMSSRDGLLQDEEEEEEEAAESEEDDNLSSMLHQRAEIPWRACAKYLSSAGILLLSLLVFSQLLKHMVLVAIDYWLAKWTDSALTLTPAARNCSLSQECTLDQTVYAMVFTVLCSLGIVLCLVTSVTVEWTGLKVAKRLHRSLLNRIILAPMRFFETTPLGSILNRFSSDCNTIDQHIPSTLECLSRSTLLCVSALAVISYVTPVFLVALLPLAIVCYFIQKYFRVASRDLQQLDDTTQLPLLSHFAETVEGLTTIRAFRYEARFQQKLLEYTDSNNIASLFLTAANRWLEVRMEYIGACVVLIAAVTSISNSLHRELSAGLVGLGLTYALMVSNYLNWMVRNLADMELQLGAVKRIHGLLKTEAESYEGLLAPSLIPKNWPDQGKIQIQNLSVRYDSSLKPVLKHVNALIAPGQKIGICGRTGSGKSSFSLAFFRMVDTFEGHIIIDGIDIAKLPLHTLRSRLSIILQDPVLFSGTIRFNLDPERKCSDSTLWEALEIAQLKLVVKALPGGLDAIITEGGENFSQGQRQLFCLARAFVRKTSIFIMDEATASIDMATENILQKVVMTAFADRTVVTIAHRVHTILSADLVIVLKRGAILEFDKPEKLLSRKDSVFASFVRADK

Compound | Activity (Rattus norvegicus [1]) [mg/dL] | Activity (Rattus norvegicus [2]) [mg/dL] | Activity (Rattus norvegicus [3]) [mg/dL] | Activity (Rattus norvegicus [4]) [mg/dL] | Activity (Rattus norvegicus [5]) [ng/mL] | Activity (Rattus norvegicus [6]) [ng/mL] | Activity (Rattus norvegicus [7]) [ng/mL] | Ratio (Rattus norvegicus [8]) [ng/mg] | Activity (Rattus norvegicus [9]) [mg] | Activity (Rattus norvegicus [10]) [mg] | Activity (Rattus norvegicus [11]) [IU/L] | other results
COc1ccc(Cl)cc1C(=O)NCCc1ccc(S(=O)(=O)NC(=O)NC2CCCCC2)cc1 [GLYBURIDE] | 140.49 | 135.24 | 128.34 | 124.28 | 3.83 | 2.66 | 2.46 | 1.98 | 17.46 | 8.71 | 41.08 | –
O=S(=O)(NC(=S)Nc1ccccc1)c1ccc(CCNS(=O)(=O)c2cccc3cccnc23)cc1 | 147.97 | 160.22 | 140.08 | 139.63 | 2.26 | 1.36 | 0.6 | 0.84 | 9.93 | 11.33 | 71.3 | –
Cc1ccc(S(=O)(=O)NCCc2ccc(S(=O)(=O)NC(=S)Nc3ccccc3)cc2)cc1 | 151.25 | 157.14 | 173.51 | 152.6 | – | – | – | – | – | – | – | –
CC(C)c1cc(C(C)C)c(S(=O)(=O)NCCc2ccc(S(=O)(=O)NC(=S)Nc3ccccc3)cc2)c(C(C)C)c1 | 149.51 | 168.72 | 152.76 | 142.08 | – | – | – | – | – | – | – | –
O=S(=O)(NC(=S)Nc1ccccc1)c1ccc(CCNS(=O)(=O)c2cccs2)cc1 | 150.23 | 141.6 | 140.96 | 139.26 | 3.01 | 1.19 | 1.46 | 1.06 | 20.69 | 7.68 | 72.19 | Activity [12]: 0.35 nmol; Activity [13]: 0.3 nmol; Activity (Soleus muscle [14]): 0.32 nmol; Activity (Soleus muscle [15]): inactive; Activity (Soleus muscle [16]): inactive; Activity (Soleus muscle [17]): inactive; Activity (Soleus muscle [18]): inactive; Activity (Soleus muscle [19]): Active; Activity (Soleus muscle [20]): Active; Activity (Soleus muscle [21]): inactive; Activity (Soleus muscle [22]): Active; Activity (Rattus norvegicus [23]): Active
COc1ccc(S(=O)(=O)NCCc2ccc(S(=O)(=O)NC(=S)Nc3ccccc3)cc2)cc1 | 150.98 | 144.75 | 154.79 | 124.7 | 2.75 | 0.7 | 0.53 | 0.77 | 7.24 | 104.25 | 108.01 | –
O=S(=O)(NCCc1ccc(S(=O)(=O)NC(=S)Nc2ccccc2)cc1)c1ccccc1 | 146.02 | 151.62 | 158.27 | 134.44 | 0.39 | 0.35 | 0.78 | 0.31 | 6.93 | 10.66 | 68.09 | –
O=S(=O)(NCCc1ccc(S(=O)(=O)NC(=S)Nc2ccccc2)cc1)c1ccc(F)cc1 | 148.8 | 165.7 | 165.3 | 146.4 | – | – | – | – | – | – | – | –
COc1ccc(S(=O)(=O)NCCc2ccc(S(=O)(=O)NC(=O)Nc3cccc4ccccc34)cc2)cc1 | 155.68 | 156.4 | 157.9 | 143.6 | – | – | – | – | – | – | – | –
COc1cc(NC(C)=O)c(Cl)cc1C(=O)NCCc1ccc(S(=O)(=O)NC(=O)NC2CCCCC2)cc1 | – | – | – | – | – | – | – | – | – | – | – | Kd [24]: 0.38 nM
COc1ccc(S(=O)(=O)NCCc2ccc(S(=O)(=O)NC(=S)Nc3ccc(Cl)cc3)cc2)cc1 | 141.45 | 158.69 | 151.74 | 139.54 | 2.69 | 0.71 | 0.52 | 0.72 | 28.51 | 69.35 | 73.92 | –
CC1(C)C2CCC1(CS(=O)(=O)NCCc1ccc(S(=O)(=O)NC(=S)Nc3ccccc3)cc1)C(=O)C2 (stereo not given) | 151.58 | 160.61 | 149.03 | 149.35 | – | – | – | – | – | – | – | –
COc1cc(NC(=O)CO[C@H]2O[C@H](CO)[C@@H](O)[C@H](O)[C@H]2O)c(Cl)cc1C(=O)NCCc1ccc(S(=O)(=O)NC(=O)NC2CCCCC2)cc1 | – | – | – | – | – | – | – | – | – | – | – | Kd [24]: 2.08 nM
